Data from ChEMBL document CHEMBL3580560, “Isolation, Structural Modification, and HIV Inhibition of Pentacyclic Lupane-Type Triterpenoids from Cassine xylocarpa and Maytenus cuzcoina” (J Nat Prod, 2015).
pIC50: −log10 of the molar value.

Columns and labels:
[1] = Selectivity index, ratio of CC50 for mock-infected human MT2 cells to IC50 for HIV1 NL4.3-Ren infected in human MT2 cells; type: functional
[2] = system: Human immunodeficiency virus 1; assay: Antiviral activity against HIV1 NL4.3-Ren infected in human MT2 cells assessed as inhibition of viral growth measured 48 hrs post infection by luminometry; type: functional, organism-based; conditions: Human immunodeficiency virus 1, NL4.3-Ren, MT2, 48 h
Method in brief: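 MT-2 cells infected with X4-tropic HIV-1 NL4.3-Ren supernatant produced in 293T cells. Fivefold serial dilutions from 100 to 0.032 μM were tested. At 48 h postinfection, cells were lysed and Renilla luciferase RLU were measured. IC50 was fitted from the dose–response curve; values are the mean of at least three independent experiments.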

[3] = Cytotoxicity against mock-infected human MT2 cells assessed as reduction in cell viability incubated for 48 hrs by cell-titer Glo assay; type: cell-based
Method in brief: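 Uninfected MT-2 cells received RPMI medium instead of viral supernatant and were treated in parallel with the same fivefold dilutions (100–0.032 μM). […] Values are the mean of at least three independent experiments.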

[4] = system: Human immunodeficiency virus 1; assay: Antiviral activity against HIV1 NL4.3-Ren infected in human MT2 cells assessed as inhibition of viral growth at 10 uM measured 48 hrs post infection by luminometry; type: functional; conditions: Human immunodeficiency virus 1, NL4.3-Ren, MT2, 48 h

Compound	Ratio CC50/IC50 [1]	pIC50 [2]	CC50 at 48 h [3] [µM]	inhibition at 10 µM [4] [%]
C=C(C)[C@@H]1CC[C@]2(COC(C)=O)CC[C@]3(C)[C@H](CC[C@@H]4[C@@]5(C)CCC(=O)C(C)(C)[C@@H]5CC[C@]43C)[C@@H]12	1.5	4.87	20	> 50
C=C(C)[C@@H]1CC[C@]2(COC(C)=O)CC[C@]3(C)[C@H](CC[C@@H]4[C@@]5(C)CC[C@H](O)C(C)(C)[C@@H]5CC[C@]43C)[C@@H]12	–	–	–	< 50
C=C(CO)[C@@H]1CC[C@]2(C)CC[C@]3(C)[C@H](CC[C@@H]4[C@@]5(C)CCC(=O)C(C)(C)[C@@H]5[C@H](O)C[C@]43C)[C@@H]12	2.1	5.02	20	> 50
C=C(C(=O)O)[C@@H]1CC[C@]2(C)CC[C@]3(C)[C@H](CC[C@@H]4[C@@]5(C)CCC(=O)C(C)(C)[C@@H]5CC[C@]43C)[C@@H]12	–	4.00	> 100	> 50
CC(C)(O)[C@@H]1CC[C@]2(C)CC[C@]3(C)[C@H](CC[C@@H]4[C@@]5(C)CCC(=O)C(C)(C)[C@@H]5[C@H](O)C[C@]43C)[C@@H]12	>14.3	5.15	> 100	> 50
C=C(C)[C@@H]1CC[C@]2(C)CC[C@]3(C)[C@H](C[C@@H](O)[C@@H]4[C@@]5(C)C=CC(=O)C(C)(C)[C@@H]5CC[C@]43C)[C@@H]12	6.9	5.06	60.4	> 50
C=C(C)[C@@H]1CC[C@]2(C)CC[C@]3(C)[C@H](CC[C@@H]4[C@@]5(CO)CC[C@H](O)C(C)(C)[C@@H]5CC[C@]43C)[C@@H]12	2.9	5.16	20	> 50
C=C(COC(C)=O)[C@@H]1CC[C@]2(C)CC[C@]3(C)[C@H](CC[C@@H]4[C@@]5(C)CCC(=O)C(C)(C)[C@@H]5CC[C@]43C)[C@@H]12	2.8	4.88	36.2	> 50
CC(C)(O)[C@@H]1CC[C@]2(C)CC[C@]3(C)[C@H](CC[C@@H]4[C@@]5(C)CC[C@H](O)C(C)(C)[C@@H]5[C@H](O)C[C@]43C)[C@@H]12	–	–	–	< 50
C=C(C)[C@@H]1CC[C@]2(CO)CC[C@]3(C)[C@H](CC[C@@H]4[C@@]5(C)[C@H](O)C[C@@H](O)C(C)(C)[C@@H]5CC[C@]43C)[C@@H]12	–	–	–	< 50
C=C(C)[C@@H]1CC[C@]2(CO)CC[C@]3(C)[C@H](C[C@@H](O)[C@@H]4[C@@]5(C)CCC(=O)C(C)(C)[C@@H]5CC[C@]43C)[C@@H]12	–	–	–	< 50
C=C(C)[C@@H]1CC[C@]2(C)CC[C@]3(C)[C@H](C[C@@H](O)[C@@H]4[C@@]5(C)CC[C@@H](O)C(C)(C)[C@@H]5CC[C@]43C)[C@@H]12	–	–	–	< 50
C=C(C)[C@@H]1CC[C@]2(C)CC[C@]3(C)[C@H](CC[C@@H]4[C@@]5(C)[C@H](O)C[C@H](O)C(C)(C)[C@@H]5CC[C@]43C)[C@@H]12	–	–	–	< 50
C=C(C)[C@@H]1CC[C@]2(COC(=O)C(C)(C)C)CC[C@]3(C)[C@H](CC[C@@H]4[C@@]5(C)CC[C@H](O)C(C)(C)[C@@H]5CC[C@]43C)[C@@H]12	–	–	–	< 50
C=C(C)[C@@H]1CC[C@]2(COC(=O)CCCCCCC)CC[C@]3(C)[C@H](CC[C@@H]4[C@@]5(C)CC[C@H](O)C(C)(C)[C@@H]5CC[C@]43C)[C@@H]12	–	–	–	< 50
C=C(C)[C@@H]1CC[C@]2(COC(=O)c3ccccc3)CC[C@]3(C)[C@H](CC[C@@H]4[C@@]5(C)CC[C@H](O)C(C)(C)[C@@H]5CC[C@]43C)[C@@H]12	–	–	–	< 50
C=C(C)[C@@H]1CC[C@]2(COC(=O)c3cccc4ccccc34)CC[C@]3(C)[C@H](CC[C@@H]4[C@@]5(C)CC[C@H](O)C(C)(C)[C@@H]5CC[C@]43C)[C@@H]12	–	–	–	< 50
C=C(C)[C@@H]1CC[C@]2(COC(=O)c3ccc(Br)cc3)CC[C@]3(C)[C@H](CC[C@@H]4[C@@]5(C)CC[C@H](O)C(C)(C)[C@@H]5CC[C@]43C)[C@@H]12	–	–	–	< 50
C=C(C)[C@@H]1CC[C@]2(COS(=O)(=O)c3ccc(C)cc3)CC[C@]3(C)[C@H](CC[C@@H]4[C@@]5(C)CC[C@H](O)C(C)(C)[C@@H]5CC[C@]43C)[C@@H]12	–	–	–	< 50
C=C(C)[C@@H]1CC[C@]2(COC(=O)CCCCCCC)CC[C@]3(C)[C@H](CC[C@@H]4[C@@]5(C)CC[C@H](OC(=O)CCCCCCC)C(C)(C)[C@@H]5CC[C@]43C)[C@@H]12	–	–	–	< 50

Compound	Ratio CC50/IC50 [1]	pIC50 [2]	CC50 at 48 h [3] [µM]	inhibition at 10 µM [4] [%]
C=C(C)[C@@H]1CC[C@]2(COC(=O)c3cccc4ccccc34)CC[C@]3(C)[C@H](CC[C@@H]4[C@@]5(C)CC[C@H](OC(=O)c6cccc7ccccc67)C(C)(C)[C@@H]5CC[C@]43C)[C@@H]12	–	–	–	< 50
C=C(C)[C@@H]1CC[C@]2(CO[Si](C)(C)C(C)(C)C)CC[C@]3(C)[C@H](CC[C@@H]4[C@@]5(C)CC[C@H](O)C(C)(C)[C@@H]5CC[C@]43C)[C@@H]12	–	–	–	< 50
CC(=O)OC[C@]12CC[C@@H](C(C)(O)CO)[C@@H]1[C@H]1CC[C@@H]3[C@@]4(C)CC[C@H](O)C(C)(C)[C@@H]4CC[C@@]3(C)[C@]1(C)CC2 (stereo partly drawn)	–	–	–	< 50
CC(=O)OC[C@]12CC[C@@H]([C@]3(C)CO3)[C@@H]1[C@H]1CC[C@@H]3[C@@]4(C)CC[C@H](O)C(C)(C)[C@@H]4CC[C@@]3(C)[C@]1(C)CC2	–	–	–	< 50
C=C(COC(C)=O)[C@@H]1CC[C@]2(C)CC[C@]3(C)[C@H](CC[C@@H]4[C@@]5(C)CC[C@H](OC(C)=O)C(C)(C)[C@@H]5CC[C@]43C)[C@@H]12	–	–	–	< 50
C=C(C)[C@@H]1CC[C@]2(C)CC[C@]3(C)[C@H](CC[C@@H]4[C@@]5(C)CC(Br)C(=O)C(C)(C)[C@@H]5CC[C@]43C)[C@@H]12 (stereo partly drawn)	–	–	–	< 50
C=C(C)[C@@H]1CC[C@]2(C)CC[C@]3(C)[C@H](C[C@@H](OC(C)=O)[C@@H]4[C@@]5(C)CCC(=O)C(C)(C)[C@@H]5CC[C@]43C)[C@@H]12	–	–	–	< 50
C=C(CCl)[C@@H]1CC[C@]2(C)CC[C@]3(C)[C@H](C[C@@H](OC(C)=O)[C@@H]4[C@@]5(C)CCC(=O)C(C)(C)[C@@H]5CC[C@]43C)[C@@H]12	–	–	–	< 50
C=C(CCl)[C@@H]1CC[C@]2(C)CC[C@]3(C)[C@H](C[C@@H](OC(C)=O)[C@@H]4[C@@]5(C)C=CC(=O)C(C)(C)[C@@H]5CC[C@]43C)[C@@H]12	–	–	–	< 50
CC(C)[C@@H]1CC[C@]2(C)CC[C@]3(C)[C@@H](CC[C@@H]4[C@@]5(C)CC[C@H](OC(=O)/C=C/c6ccc(O)c(O)c6)C(C)(C)[C@@H]5CC[C@]43C)[C@@H]12	–	–	–	< 50
C=C(CO)[C@@H]1CC[C@]2(C)CC[C@]3(C)[C@H](CC[C@@H]4[C@@]5(C)CCC(=O)C(C)(C)[C@@H]5CC[C@]43C)[C@@H]12	–	–	–	< 50
C=C(C)[C@@H]1CC[C@]2(CO)CC[C@]3(C)[C@H](CC[C@@H]4[C@@]5(C)CC[C@H](OC(=O)/C=C/c6ccc(O)c(O)c6)C(C)(C)[C@@H]5CC[C@]43C)[C@@H]12	–	–	–	< 50
C=C(CO)[C@@H]1CC[C@]2(C)CC[C@]3(C)[C@H](CC[C@@H]4[C@@]5(C)CC[C@H](O)C(C)(C)[C@@H]5CC[C@]43C)[C@@H]12	–	–	–	< 50
C=C(C)[C@@H]1CC[C@]2(CO)CC[C@]3(C)[C@H](CC[C@@H]4[C@@]5(C)CC[C@@H](O)C(C)(C)[C@@H]5CC[C@]43C)[C@@H]12 [3-EPI-BETULIN]	2.3	5.06	20	> 50
C=C(C)[C@@H]1CC[C@]2(COC(C)=O)CC[C@]3(C)[C@H](CC[C@@H]4[C@@]5(C)CC[C@H](OC(C)=O)C(C)(C)[C@@H]5CC[C@]43C)[C@@H]12 [BETULIN DIACETATE]	–	–	–	< 50
C=C(C)[C@@H]1CC[C@]2(CO)CC[C@]3(C)[C@H](CC[C@@H]4[C@@]5(C)CC[C@H](O)C(C)(C)[C@@H]5CC[C@]43C)[C@@H]12 [BETULIN]	–	–	–	< 50
C=C(C)[C@@H]1CC[C@]2(C)CC[C@]3(C)[C@@H](CC[C@@H]4[C@@]5(C)C=CC(=O)C(C)(C)[C@@H]5CC[C@]43C)[C@@H]12 [GLOCHIDONE]	–	–	–	< 50
C=C(C)[C@@H]1CC[C@]2(C)CC[C@]3(C)[C@H](CC[C@@H]4[C@@]5(C)CCC(=O)C(C)(C)[C@@H]5CC[C@]43C)[C@@H]12 [LUPENONE]	–	–	–	< 50
C=C(C)[C@@H]1CC[C@]2(C)CC[C@]3(C)[C@H](CC[C@@H]4[C@@]5(C)CC[C@H](O)C(C)(C)[C@@H]5CC[C@]43C)[C@@H]12 [LUPEOL]	–	–	–	< 50
C=C(C)[C@@H]1CC[C@]2(C)CC[C@]3(C)[C@@H](C[C@@H](O)[C@@H]4[C@@]5(C)CCC(=O)C(C)(C)[C@@H]5CC[C@]43C)[C@@H]12 [RIGIDENOL]	–	–	–	< 50
